Assay outcomes deposited in PubChem BioAssay by Broad Institute.
Only a selection was taken, and hits are over-represented in it overall.
T cruzi HTS = blocks T. cruzi growth inside host cells; 4.9% of 22,000 active; activity score (inhibition), % at 5.01 µM; intracellular Trypanosoma cruzi in host cells, plate reader; in the data active = activity score above about 55%; inconclusive = no clear call, values can overlap the other calls;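 note: parasites and compound incubated about four days before reading; 0% = median of neutral control wells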
INS-1E rescue = INS-1E beta cell protection from cytokine death. INS-1E cytokine-induced death, ATP luminescence, 48 h; normalised: neutral wells 0, positive control 100. AID 488910. protection from cytokine-induced ATP loss, % at 10 µM. 0.1% of 20,000 active;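 active = mean replicate protection from cytokine-induced ATP loss at least 50% and at least 75% of replicates each reaching 50%; inconclusive = meets only one of the two criteria, mean or replicate share; inactive = fails both the mean and replicate share criteria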
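Material: INS-1E rat cells; Quantity: 8000 cells/well; Buffer or medium: phenol-red-free RPMI with 5% fetal bovine serum; Probe or stimulus: cytokine cocktail of IFN-γ, TNF-α and IL-1β; Compound dosing: single test concentration per compound, delivered by pin transfer; Incubation: 48 h co-treatment, 10 min post-lysis read; Signal: CellTiter-Glo luminescence.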
A1 apoptosis 2 = A1 inhibition read as caspase activation; caspase activation, % (test concentration not listed); MEF A1-2A-BIM cells, caspase-Glo luminescence, 3 h; percent of clofoctol response, DMSO zero; 24,000 tested, under 10 active; in the data active = caspase activation above about 5.9%; inconclusive = no clear call, values can overlap the other calls; inactive = below about 2.2%
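Material: A1-2A-BIM-expressing MEF cells. Buffer or medium: RPMI-1640 plus 10% FBS. Incubation: cells settled overnight, compound exposure 3 h at 37 °C, 5% CO2. Signal: Caspase-Glo 3/7 luminescence, 1 h at room temperature.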
Active calls of the source: *; ? = inconclusive; . = not tested or not shown.

SMILES	T cruzi HTS	INS-1E rescue	A1 apoptosis 2
C[C@@H]1CN([C@H](C)CO)C(=O)Cc2cc(NS(=O)(=O)c3cccs3)ccc2O[C@@H]1CN(C)S(=O)(=O)c1ccc(F)cc1	60*	-4	.
C[C@@H]1CN([C@H](C)CO)C(=O)c2cccc(NC(=O)CCCCCC(=O)Nc3ccccc3N)c2O[C@@H]1CN(C)Cc1ccc(-c2ccccc2)cc1	?	7	0
C[C@H](CO)N1C[C@H](C)[C@@H](CN(C)Cc2ccc(C(F)(F)F)cc2)Oc2c(NC(=O)c3nc4ccccc4s3)cccc2C1=O	62*	-48	.
Cc1ccc(/C=N/NC(=O)c2ccccn2)o1	2	-3	-4
C[C@H]1CN([C@@H](C)CO)C(=O)Cc2cc(NC(=O)NC3CCCCC3)ccc2O[C@H]1CN(C)Cc1ccc(C(=O)Nc2ccccc2N)cc1	67*	3	-2
COc1cc(Cl)c(/C=N\NC(=O)CCCCC(=O)NO)c(Cl)c1OC	18	68*	-1
COc1ccc(CN(C)C[C@H]2Oc3ccc(NC(=O)Cc4cn(C)c5ccccc45)cc3CC(=O)N([C@@H](C)CO)C[C@@H]2C)cc1	61*	-2	0
C[C@@H]1CN([C@H](C)CO)C(=O)c2cccc(NC(=O)c3nc4ccccc4s3)c2O[C@H]1CN(C)Cc1ccc2c(c1)OCO2	48	-27	-2
C[C@@H]1CN([C@H](C)CO)C(=O)c2cccc(NC(=O)c3ccncc3)c2O[C@H]1CN(C)Cc1ccc(Oc2ccccc2)cc1	85*	-26	0
C[C@@H]1CN([C@H](C)CO)C(=O)Cc2cc(NS(=O)(=O)c3ccccc3)ccc2O[C@@H]1CN(C)Cc1ccc(C(F)(F)F)cc1	59*	-28	1
C[C@@H]1CN([C@@H](C)CO)C(=O)c2cc(NS(=O)(=O)c3cccs3)ccc2O[C@@H]1CN(C)Cc1ccc(C(=O)Nc2ccccc2N)cc1	48	38	.
O=C(CCCCCC(=O)Nc1ccccc1O)N/N=C/c1ccc(CO)o1	-4	13	0
C[C@@H]1CN([C@@H](C)CO)C(=O)CCCn2nncc2CO[C@H]1CN(C)S(=O)(=O)c1ccc(Oc2ccccc2)cc1	8	.	0
C[C@@H]1CN([C@@H](C)CO)C(=O)c2cc(NS(=O)(=O)c3ccc(F)cc3)ccc2O[C@H]1CN(C)Cc1ccc(C(F)(F)F)cc1	38	-13	-1
C[C@@H]1CCCCO[C@H](CN(C)C(=O)Cc2ccccc2)[C@H](C)CN([C@@H](C)CO)C(=O)c2cc(NC(=O)Nc3ccc4c(c3)OCO4)ccc2O1	.	.	0
C[C@H]1CN([C@@H](C)CO)C(=O)Cc2cc(N(C)C)ccc2O[C@@H]1CN(C)Cc1ccc(Oc2ccccc2)cc1	67*	-1	0
COC(=O)CCCCCCC(=O)N/N=C/c1cc(F)ccc1O	-7	-4	-1
C[C@@H]1CCCCO[C@H](CN(C)Cc2ccc(C(F)(F)F)cc2)[C@H](C)CN([C@@H](C)CO)C(=O)c2cc(NS(=O)(=O)c3ccc(Cl)cc3)ccc2O1	.	.	0
Cc1ccc(S(=O)(=O)Nc2ccc3c(c2)C(=O)N([C@H](C)CO)C[C@@H](C)[C@H](CN(C)Cc2ccc(Cl)c(Cl)c2)OCCCC[C@@H](C)O3)cc1	.	.	-1
Cc1ccc(S(=O)(=O)N(C)C[C@H]2Oc3ccc(NC(=O)Nc4ccc(C(F)(F)F)cc4)cc3CC(=O)N([C@H](C)CO)C[C@H]2C)cc1	64*	-5	0
C[C@@H]1CCCCO[C@@H](CN(C)C(=O)C2CCCCC2)[C@@H](C)CN([C@@H](C)CO)C(=O)c2cc(NC(=O)Cc3ccccc3)ccc2O1	.	.	-2
C[C@@H]1CN([C@@H](C)CO)C(=O)Cc2cc(NC(=O)Nc3ccc(C(F)(F)F)cc3)ccc2O[C@@H]1CN(C)Cc1ccccc1	58*	-33	.
COc1ccc(S(=O)(=O)N(C)C[C@H]2Oc3ccc(NC(=O)CCCN(C)C)cc3CC(=O)N([C@@H](C)CO)C[C@@H]2C)cc1	.	.	-1
C[C@H]1CN([C@@H](C)CO)C(=O)c2cc(NS(=O)(=O)c3ccc(F)cc3)ccc2O[C@H]1CN(C)Cc1ccccc1	13	1	0
C[C@@H]1CN([C@H](C)CO)C(=O)c2cccc(NS(=O)(=O)c3ccc(F)cc3)c2O[C@H]1CN(C)Cc1ccc(-c2ccccc2)cc1	6	5	.
SMILES	T cruzi HTS	INS-1E rescue	A1 apoptosis 2
C[C@@H]1CCCCO[C@H](CN(C)C(=O)NC2CCCCC2)[C@H](C)CN([C@@H](C)CO)C(=O)c2cc(NC(=O)Nc3ccc(C(F)(F)F)cc3)ccc2O1	.	.	1
COc1cccc(S(=O)(=O)N(C)C[C@@H]2Oc3ncc(C#Cc4cccc(F)c4)cc3C(=O)N([C@H](C)CO)C[C@@H]2C)c1	65*	.	.
C[C@H]1CCCCO[C@H](CN(C)C(=O)Nc2ccc(C(F)(F)F)cc2)[C@@H](C)CN([C@@H](C)CO)C(=O)c2cc(NC(=O)NC3CCCCC3)ccc2O1	.	.	2
C[C@H]1CN([C@@H](C)CO)C(=O)c2cccc(NC(=O)c3ccncc3)c2O[C@@H]1CN(C)Cc1ccncc1	-17	5	.
C[C@H]1CN([C@@H](C)CO)C(=O)Cc2cc(NC(=O)Nc3cccc4ccccc34)ccc2O[C@H]1CN(C)Cc1ccc(Oc2ccccc2)cc1	26	-21	.
C[C@H](CO)N1C[C@H](C)[C@@H](CN(C)Cc2ccc3c(c2)OCO3)Oc2ccc(NC(=O)C3CCCCC3)cc2CC1=O	.	.	0
C[C@H](CO)N1C[C@H](C)[C@@H](CN(C)C(=O)Nc2ccc(C(F)(F)F)cc2)Oc2c(NC(=O)c3ccncc3)cccc2C1=O	15	11	0
C[C@@H]1CCCCO[C@@H](CN(C)Cc2ccc(Cl)c(Cl)c2)[C@@H](C)CN([C@H](C)CO)C(=O)c2cc(NC(=O)Nc3ccc(F)cc3)ccc2O1	67*	-14	.
C[C@@H]1CCCCO[C@@H](CN(C)Cc2ccc(Cl)c(Cl)c2)[C@@H](C)CN([C@H](C)CO)C(=O)c2cc(NS(=O)(=O)c3ccc(Cl)cc3)ccc2O1	72*	-13	-2
COc1ccc(S(=O)(=O)Nc2ccc3c(c2)CC(=O)N([C@@H](C)CO)C[C@@H](C)[C@@H](CN(C)C(=O)Nc2cccc4ccccc24)O3)cc1	-22	3	.
C[C@@H]1CN([C@@H](C)CO)C(=O)CCCn2cc(nn2)CO[C@H]1CN(C)Cc1ccc2cccnc2c1	-20	.	0
O=C(CCCCCCC(=O)Nc1ccccc1O)N/N=C/c1ccc2c(c1)CCO2	-7	3	0
O=C(N/N=C/c1ccccc1C(=O)O)c1ccccc1O	-15	-21	-13
O=C(CCCCCCC(=O)N/N=C/c1cccnc1Br)NO	.	.	1
CCCC(O)C#Cc1cnc2c(c1)C(=O)N([C@H](C)CO)C[C@H](C)[C@H](CN(C)S(=O)(=O)c1ccc(F)cc1)O2 (stereo not given in full)	18	.	0
